Experimental data published in publication PMC3073091 (Chromatographia, 2011).

Legend:
[1] = stability of DL76 in rat serum QC samples under storage and process conditions; format: in vitro ADME; conditions: bench top, post preparative, freeze/thaw, long term
[2] = target: human H3 receptor; conditions: read-out: hKi; human H3 receptor stably expressed in CHO-K1 cells; preliminary pharmacological studies; cited from earlier work
[3] = pilot pharmacokinetic study in rats after intravenous administration; format: in vivo, rat
Summary of the method: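 Male Wistar rats (13–15 weeks, 200–220 g) were fasted overnight with free water access. They received 3 mg kg−1 i.v. in 0.9% saline. Under thiopental (70 mg kg−1), blood was taken by decapitation at 5, 10, 30, 60, 120 and 240 min (n = 5 per time). Serum was stored at −30 °C, then 100 µL was extracted into ethyl acetate with internal standard for LC–MS–MS. Non-compartmental analysis used mean concentrations: t1/2 = 0.693/λz, Cl = dose/AUC0-inf, Vss = D·AUMC/AUC².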

[4] = male, Wistar, rat, serum, iv, 3 mg/kg

Q: What does the source list for `CC(C)(C)c1ccc(OCCCN2CCCCC2)cc1` [DL76, 1-[3-(4-tert-butylphenoxy)propyl]piperidine]?
A: stability in rat serum (all storage and process tests) [1]: good stability; Ki [2]: 22 ± 3 nM; clearance [3, 4]: 217 mL/min/kg; half-life [3, 4]: 1.41 h; serum concentration of DL76 in a representative rat serum sample ([3]; rat serum after i.v. 3 mg kg^−1, time not stated): 67.82 ng/mL
